Results pooled from the literature.
Protocols differ between the studies behind these lines.
Observed: cell growth or viability

SMILES	cell line	method	time	IC50
Cc1ncsc1-c1ccc([C@@H](C)NC(=O)[C@H]2C[C@H](O)CN2C(=O)[C@H](NC(=O)CCCCNC(=O)C23CC4CC(CC(Cn5ncc(-c6ccc(N7CCc8cccc(C(=O)Nc9nc%10ccccc%10s9)c8C7)nc6C(=O)O)c5C)(C4)C2)C3)C(C)(C)C)cc1	MOLT-4	MTS	48 h	> 1 µM
N#Cc1ccc(-c2cc(COc3cc(=O)oc4ccccc34)on2)cc1	LN-229	MTS	72 h	> 100 µM
COc1ccc2[nH]cc(C(=O)C(C#N)=Cc3cn(C)c4ccccc34)c2c1	MIA PaCa-2	MTT	48 h	4.5 µM
FC(F)(F)c1cc(OCc2cc(-c3ccc(Cl)cc3Cl)no2)c2ccccc2n1	LN-229	MTS	72 h	> 100 µM
NS(=O)(=O)c1ccc(-n2nc(C(=O)NN=Cc3ccccc3O)cc2-c2ccccc2)cc1	PaCa-2	fluorescence	48 h	10.9 µM
Clc1ccc(-c2cc(CNc3cccc4cccnc34)on2)c(Cl)c1	LN-229	MTS	72 h	54.4 µM
CCn1cc(C=C(C#N)C(=O)c2c[nH]c3cc(OC)c(OC)cc23)c2ccccc21	MIA PaCa-2	MTT	48 h	13 µM
O=C(CSc1nc2ccccc2s1)N/N=C/c1ccc(OCC(=O)Nc2cccc(Cl)c2)cc1	MOLT-4	MTS	72 h	7.7 µM
Cc1ncsc1-c1ccc([C@H](C)NC(=O)[C@@H]2C[C@@H](O)CN2C(=O)[C@@H](NC(=O)CCCCCCCNC(=O)c2nc(N3CCc4cccc(C(=O)Nc5nc6ccccc6s5)c4C3)ccc2-c2cnn(CC34CC5CC(CC(C5)C3)C4)c2C)C(C)(C)C)cc1	MOLT-4	MTS	48 h	0.065 µM
O=C(CSc1nc2ccccc2s1)N/N=C/c1ccc(OCC(=O)Nc2cccc([N+](=O)[O-])c2)cc1	LN-229	MTS	72 h	24.2 µM
O=C(NO)c1ccc(Cn2cnc3c(Nc4ccc(Cl)cc4)ncnc32)cc1	Jurkat	MTT	72 h	0.91 µM
Cc1ncsc1-c1ccc([C@H](C)NC(=O)[C@@H]2C[C@@H](O)CN2C(=O)[C@@H](NC(=O)CN2CCN(c3cc(-c4ccccc4O)nnc3N)CC2)C(C)(C)C)cc1	LNCaP	ATP luminescence	7 days	0.0153 µM
CN1CCC(NC2CCc3[nH]c4c(C(N)=O)ccc(-c5ccccc5Cl)c4c3C2)CC1 (stereo not shown)	Jurkat	–	96 h	0.0193 µM
Cc1ncsc1-c1ccc([C@H](C)NC(=O)[C@H]2C[C@H](O)CN2C(=O)[C@@H](NC(=O)CCCCCCCS(=O)(=O)NC(=O)c2nc(N3CCc4cccc(C(=O)Nc5nc6ccccc6s5)c4C3)ccc2-c2cnn(CC34CC5CC(CC(C5)C3)C4)c2C)C(C)(C)C)cc1	human Platelet	MTS	48 h	0.931 µM
CCOc1ccc2[nH]cc(C(=O)C(C#N)=Cc3cn(CC)c4ccccc34)c2c1	MIA PaCa-2	MTT	48 h	5.8 µM
Cc1ncsc1-c1ccc([C@H](CC(=O)NCCCCCCNC(=O)c2nc(N3CCc4cccc(C(=O)Nc5nc6ccccc6s5)c4C3)ccc2-c2cnn(CC34CC5CC(CC(C5)C3)C4)c2C)NC(=O)[C@@H]2C[C@@H](O)CN2C(=O)[C@@H](NC(=O)C2(C#N)CC2)C(C)(C)C)cc1	MOLT-4	MTS	48 h	0.117 µM
COc1cc(C=NNC(=O)c2cc(-c3ccccc3)n(-c3ccc(S(N)(=O)=O)cc3)n2)cc(OC)c1OC	PaCa-2	fluorescence	48 h	22 µM
O=c1cc(OCc2cc(-c3ccc(Cl)cc3Cl)no2)c2ccccc2o1	LN-229	MTS	72 h	> 100 µM
Nc1ccccc1NC(=O)c1ccc(Cn2cnc3c(Nc4ccc(Br)cc4F)ncnc32)cc1	MOLT-4	MTT	72 h	0.45 µM
Cc1ncsc1-c1ccc([C@H](CC(=O)NCCNC(=O)c2nc(N3CCc4cccc(C(=O)Nc5nc6ccccc6s5)c4C3)ccc2-c2cnn(CC34CC5CC(CC(C5)C3)C4)c2C)NC(=O)[C@@H]2C[C@@H](O)CN2C(=O)[C@@H](NC(=O)C2(C#N)CC2)C(C)(C)C)cc1	MOLT-4	MTS	48 h	0.0235 µM
CCc1oc2cc(S(=O)(=O)Nc3ccc(S(=O)(=O)Nc4nccs4)cc3)ccc2c1C(=O)c1cc(Br)c(O)c(Br)c1	T47D	MTT	96 h	62.2 µM
COc1ccc(Nc2ncnc3c2ncn3Cc2ccc(C(=O)Nc3ccccc3N)cc2)cc1	Jurkat	MTT	72 h	9.74 µM
Cc1c(-c2ccc(N3CCc4cccc(C(=O)Nc5nc6ccccc6s5)c4C3)nc2C(=O)NCCCCNc2cccc3c2C(=O)N(C2CCC(=O)NC2=O)C3=O)cnn1CC12CC3CC(CC(C3)C1)C2 (stereo not shown)	MOLT-4	MTS	48 h	0.126 µM
COc1ccc2c(C(=O)C(C#N)=Cc3cn(Cc4ccc(Cl)cc4)c4ccccc34)c[nH]c2c1	MIA PaCa-2	MTT	48 h	7.9 µM
Cc1c(-c2ccc(N3CCc4cccc(C(=O)Nc5nc6ccccc6s5)c4C3)nc2C(=O)O)cnn1CC12CC3CC(C1)CC(C(=O)NCCOCCOCCOCCNc1cccc4c1C(=O)N(C1CCC(=O)NC1=O)C4=O)(C3)C2 (stereo not shown)	MOLT-4	MTS	48 h	0.0846 µM
CN(C)c1ccc(Nc2nc(-c3ccncc3)nc3c2CC(N)CC3)cc1 (stereo not shown)	DU-145	MTT	–	11.5 µM
Cc1c(-c2ccc(N3CCc4cccc(C(=O)Nc5nc6ccccc6s5)c4C3)nc2C(=O)O)cnn1CC12CC3CC(C1)CC(C(=O)NCCCCCCCCCCNc1cccc4c1C(=O)N(C1CCC(=O)NC1=O)C4=O)(C3)C2 (stereo not shown)	MOLT-4	MTS	48 h	0.021 µM
FC(F)(F)c1ccc(-c2cc(CNc3cccc4cccnc34)on2)cc1	LN-229	MTS	72 h	51.8 µM
